Screening results deposited in PubChem BioAssay by Sanford-Burnham Center for Chemical Genomics.
EBI2 antag – EBI2 (human) antagonism. P32249. 360,000 compounds, 0.81% hits. inhibition, % at 5 µM. EBI2 beta-arrestin recruitment, luminescence, 7a,25-OHC stimulated; in the data active means inhibition above about 38%;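 further: enzyme fragment complementation signal reports receptor beta-arrestin coupling in cells; 0% = agonist plus DMSO wells and 100% = wells without agonist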
APJ antag – APJ receptor antagonism | P35414 | CHO-K1 APJ beta-arrestin complementation, luminescence | inhibition, % at 20 µM | 330,000 compounds, 0.32% hits;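 active means inhibition above about 40% at 20 µM, limit read from the data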;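 further: cells challenged with 10 nM apelin-13 agonist together with compound; plate controls were apelin-13 plus DMSO wells for no effect and DMSO wells lacking apelin-13 for full effect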
CCR6 antagonist – CCR6 (human) receptor antagonism. P51684. CHO-K1 CCR6 PathHunter beta-arrestin, luminescence, CCL20-stimulated. inhibition, % at 20 µM. 340,000 compounds, 0.49% hits. AID 493098;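 active means compounds whose inhibition of the agonist-driven luminescence signal at 20 µM reaches about 50%, limit read from the data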;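 further: cells stimulated with CCL20 at 14 nM final; plate controls were DMSO with CCL20 for no effect and DMSO without agonist for full effect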
APJ agonist – agonists of human APJ apelin receptor. activation, % at 20 µM. P35414. AID 2520. CHO-K1 APJ PathHunter beta-arrestin, luminescence; 0% DMSO wells, 100% apelin. 330,000 compounds, 0.11% hits;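 active means activation more than six SD over the plate average, tested at 20 µM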;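 further: 0% = DMSO alone and 100% = apelin-13 at 10 nM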
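Assay system: engineered CHO-K1 APJ arrestin reporter cells; Amount: 1000 CHO-K1 reporter cells seeded per well; Dosing: one dose, 20 µM compound, 1% DMSO; Times: compound stimulation 90 min at 25 °C, detection 60 min; Measured by: luminescent beta-gal fragment complementation, chemiluminescent substrate; Read-out: APJ–arrestin association signal; Controls: DMSO vs Apelin-13 10 nM.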
CXCR6 block – blocks human CXCR6 beta-arrestin recruitment | CHO-K1 PathHunter CXCR6 beta-arrestin, luminescence | O00574 | inhibition, % at 20 µM | 360,000 compounds, 0.36% hits; in the data active means inhibition above about 34%, passing the limit was not always enough;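 further: antagonist mode with CXCL16 agonist at 10 nM final; 0% = 10 nM CXCL16 with DMSO and 100% = unstimulated wells without agonist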
Target sequence (O00574 whole entry, looked up): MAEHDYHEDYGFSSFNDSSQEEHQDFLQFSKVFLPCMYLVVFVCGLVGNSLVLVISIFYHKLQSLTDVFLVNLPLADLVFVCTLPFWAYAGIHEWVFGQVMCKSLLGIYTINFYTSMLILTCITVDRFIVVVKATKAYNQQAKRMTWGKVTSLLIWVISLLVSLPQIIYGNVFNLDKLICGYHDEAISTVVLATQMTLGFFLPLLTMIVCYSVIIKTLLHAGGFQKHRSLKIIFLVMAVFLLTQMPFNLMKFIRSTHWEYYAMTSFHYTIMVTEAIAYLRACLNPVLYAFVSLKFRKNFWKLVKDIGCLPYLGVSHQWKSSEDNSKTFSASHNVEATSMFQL
EBI2 conf – EBI2 (human) antagonism, single concentration confirmation. shares compounds with EBI2 antag. inhibition, % at 5 µM. 2,400 compounds, 29% hits. EBI2 beta-arrestin luminescence, 7a,25-OHC antagonism;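 active means inhibition of at least 50%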
EBI2 agonist – EBI2 agonism counter-screen. shares compounds with EBI2 antag. EBI2-expressing cells, agonist mode, luminescence, 60 min; 0% vehicle, 100% 7α,25-dihydroxycholesterol control. activation, % at 5 µM. 2,400 tested, under 10 active. AID 652000;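 active means activation of at least 50%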
bGal cs – counter-screen for EBI2 antagonists: E. coli beta-galactosidase inhibition. shares compounds with EBI2 antag. purified beta-galactosidase, luminescent Galacton Star, 15 min. inhibition, % at 5 µM. 2,400 compounds, 1% hits. AID 652176;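 active means replicate-average signal at least 3 plate SD below neutral wells, shown as high inhibition, flagging enzyme-inhibiting false positives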;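 further: 0% = DMSO wells with enzyme and 100% = wells lacking enzyme; higher means stronger loss of beta-gal luminescence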
* hit, by the source's call; . = not tested or not shown. Sampled rows, rich in hits. Any-hit rate of the full collection: about 1.5%.

SMILES	EBI2 antag	APJ antag	CCR6 antagonist	APJ agonist	CXCR6 block	EBI2 conf	EBI2 agonist	bGal cs
CC1Cc2ccccc2N1C(=O)CN(C)CC(=O)Nc1cccc(F)c1 (stereo not given)	-6.7	27.4	-0.3	-2.7	-3.1	.	.	.
Cc1ccc(Nc2nc(-c3cccnc3)cs2)cc1C	48.9*	-29.1	8.3	1.5	-4.2	56.1*	2.0	1.8
O=C(NCc1ccc2c(c1)OCO2)c1cc([N+](=O)[O-])ccc1N1CCCCC1	83.2*	14.1	15.6	-4.3	4.0	62.3*	-1.8	-13.9
Oc1ccc(O)c(C=NNC(=S)NC2CC3CC2C2C=CCC32)c1 (stereo not given)	49.5*	.	.	.	-3.2	24.7	-0.9	-2.5
O=C(COc1ccc(Br)cc1)N1CCc2ccccc2C1	58.3*	2.0	17.4	1.8	4.2	73.4*	-0.9	7.3
Cc1ccc(OCC(=O)NNC(=O)CSc2ncnc3sc(C)c(C)c23)cc1	66.4*	-17.8	5.5	-3.0	0.0	29.4	-0.3	9.3
N#C/C(=C\c1ccc(N2CCOCC2)o1)C(=O)NCCc1ccccc1	8.4	16.6	7.1	-2.5	7.2	.	.	.
O=C(NCc1ccc(Cl)cc1)C1CCN(C(=O)c2ccco2)CC1	-2.7	16.9	22.0	-2.0	8.2	.	.	.
CCCS(=O)(=O)N1CCN(C(=O)c2ccc(-c3ccccc3)cc2)CC1	73.4*	-4.8	-4.8	5.4	0.0	43.2	0.6	3.2
Cc1nnc(N2CCCC(C(=O)NCc3ccc(OC(C)C)cc3)C2)c2nn(-c3ccccc3)c(C)c12 (stereo not given)	6.8	-23.5	2.5	2.2	9.1	.	.	.
O=C(c1cc2cc(Cl)ccc2[nH]1)N1CCN(C(=O)c2ccco2)CC1	72.7*	-10.0	-8.7	4.0	-4.9	48.7	-1.4	-7.4
Cc1ccc2oc(C(=O)N3CCC(O)(c4ccccc4)CC3)c(C)c2c1	84.3*	-15.8	10.8	1.1	4.5	77.8*	0.6	3.3
COc1cc(C(O)c2nc(-c3ccccc3OC)cs2)ccc1F (stereo not given)	-1.1	.	.	.	0.7	.	.	.
Cc1cccc(-c2cc3c(nn2)-c2ccccc2C3=O)c1	31.1	16.8	42.3	-10.8	26.0	.	.	.
CC(C)c1ccc(Nc2ncc3c(n2)CCN(C(=O)Nc2ccc(F)c(Cl)c2)C3)cc1	51.7*	.	.	.	-12.1	19.9	1.3	3.4
CC1(C(=O)Nc2ccc(Cl)cc2)Cc2c(-c3cccc(C(F)(F)F)c3)ccnc2O1 (stereo not given)	-10.3	.	.	.	21.5	.	.	.
C=C(C)CNC(=S)N/N=C(\C)c1ccc(Cl)s1	17.6	19.4	19.1	-6.3	18.0	.	.	.
COc1ccc(OCC(=O)N2CCN(c3cccc(Cl)c3)CC2)cc1	86.1*	0.5	8.3	1.9	3.7	71.1*	-0.6	-13.7
Cc1ccc(CNC(=O)C2CCN(S(=O)(=O)c3cccc4nonc34)CC2)cc1	48.6*	4.0	17.0	-2.6	5.3	23.8	-0.1	6.8
O=C(/C=C/c1ccccc1)N1CCCN(C(=O)/C=C/c2ccccc2)CC1	79.4*	6.3	-2.2	-4.2	-8.1	52.9*	-1.0	-12.9
COc1ccc2[nH]c(=O)c(C(c3nnnn3C3CCCC3)N(C)C3CCCCC3)cc2c1 (stereo not given)	62.2*	10.2	22.4	-1.8	4.3	38.2	-0.2	-8.5
C[C@@H](CO)NC(=O)c1[nH]cnc1C(=O)Nc1ccc(CNC(=O)OC(C)(C)C)cc1	-14.9	.	.	.	-7.2	.	.	.
Clc1cccc(-c2nnc(SC/C=C/c3ccccc3)n2Cc2ccco2)c1	44.8*	7.2	15.6	-6.2	12.2	35.5	-1.0	4.2
COc1ccc(/C=C/C(=O)Nc2ccc(-n3nncc3-c3ccccc3)cc2)cc1OC	61.3*	2.7	29.4	4.4	-4.9	20.6	-1.0	-8.6
CCOC(=O)N1CCN(C(=O)c2cc3c(s2)-c2ccccc2OC3)CC1	82.3*	5.7	13.8	1.0	6.4	73.7*	-1.1	-10.1
